{"data": "Measured values from different studies", "OPRK1": "Kappa-type opioid receptor (OPRK1, Cavia porcellus, UniProt P41144)", "HRH2": "Histamine H2 receptor (HRH2, Homo sapiens, UniProt P25021)", "ADRA1A": "Alpha-1A adrenergic receptor (ADRA1A, Homo sapiens, UniProt P35348)", "note": "Each line is one published result; the experiments were not run side by side. pEC50, pKd, pKi: −log10 of the molar value."}
{"Compound": "Cc1cc(O)cc(C)c1C[C@H](N)C(=O)N[C@H](CCCNC(=N)N)C(=O)N[C@@H](Cc1c[nH]c2ccccc12)C(=O)N[C@@H](CCCCN)C(N)=O", "target": "OPRK1", "test": "ligand displacement, radioligand", "conditions": "cell membranes", "endpoint": "pKi", "value": 7.78}
{"Compound": "CNc1nc2cc(OCCCCN3CCN(c4cccc(Cl)c4Cl)CC3)ccc2s1", "target": "HRH2", "test": "ligand displacement, radioligand", "endpoint": "pKi", "value": 6.51}
{"Compound": "CCCC[C@@H](NC(=O)[C@@H](N)Cc1ccc(O)cc1)C(=O)NCC(=O)N[C@@H](Cc1ccc(F)cc1)C(=O)N(C)CCC[C@@]1(c2ccc(F)cc2)OCc2cc(C#N)ccc21", "target": "ADRA1A", "test": "ligand displacement, radioligand", "endpoint": "pKi", "value": 5.18}
{"Compound": "Cc1cccc(C)c1C[C@H](NC(=O)[C@@H](CCCNC(=N)N)NC(=O)[C@@H](N)Cc1c(C)cc(O)cc1C)C(=O)N[C@@H](CCCCN)C(N)=O", "target": "OPRK1", "test": "ligand displacement, radioligand", "conditions": "cell membranes", "endpoint": "pKi", "value": 8.33}
{"Compound": "Cc1cc(O)cc(C)c1C[C@H](C)C(=O)N[C@@H]1CCCCC[C@@H](C(N)=O)NC(=O)[C@H](Cc2ccccc2)NC(=O)[C@H](Cc2ccccc2)NC1=O", "target": "OPRK1", "test": "ligand displacement, radioligand", "conditions": "cell membranes", "endpoint": "pKi", "value": 6.52}
{"Compound": "OC(c1ccc(F)cc1)C(F)(F)CCN1CCC(O)(c2ccc(Cl)cc2)CC1 (racemic)", "target": "HRH2", "test": "cell-free assay, radioligand", "endpoint": "pKi", "value": 5.32}
{"Compound": "Cc1nccc2c1[nH]c1ccccc12", "target": "Amine oxidase [flavin-containing] A (MAOA, Homo sapiens, UniProt P21397)", "test": "enzyme activity, inhibitor", "endpoint": "pKi", "value": 6.24}
{"Compound": "N=C(N)NCCC[C@H]1NC(=O)[C@H](Cc2ccc(O)cc2)NC(=O)[C@H](CCCCN)NC(=O)[C@H](Cc2ccccc2)NC1=O", "target": "OPRK1", "test": "ligand displacement, radioligand", "conditions": "cell membranes", "endpoint": "pKi", "value": 7.17}
{"Compound": "CC(C)C[C@H](NC(=O)[C@H](CCCCN)NC(=O)[C@@H]1CCCN1C(=O)[C@@H](N)CCCNC(=N)N)C(=O)N[C@@H](CCCCN)C(=O)O", "target": "ADRA1A", "test": "cell-free assay, radioligand", "endpoint": "pKi", "value": "< 5.00"}
{"Compound": "CCCC[C@@H](NC(=O)[C@@H](N)Cc1c(C)cc(O)cc1C)C(=O)NCC(=O)N[C@@H](Cc1ccc(F)cc1)C(=O)N(C)CCC[C@@]1(c2ccc(F)cc2)OCc2cc(C#N)ccc21", "target": "ADRA1A", "test": "ligand displacement, radioligand", "endpoint": "pKi", "value": "< 5.00"}
{"Compound": "Cc1cc(O)cc(C)c1C[C@H](C)C(=O)N[C@@H]1C/C=C/CC[C@@H](C(N)=O)NC(=O)[C@H](Cc2ccccc2)NC(=O)[C@H](Cc2ccccc2)NC1=O", "target": "OPRK1", "test": "ligand displacement, radioligand", "conditions": "cell membranes", "endpoint": "pKi", "value": 6.20}
{"Compound": "CSCC[C@H](NC(=O)[C@H](Cc1c[nH]c2ccccc12)NC(=O)[C@@H](N)CO)C(=O)N[C@H](C(=O)N[C@H](C(=O)N1CCC[C@H]1C(=O)N[C@@H](Cc1c[nH]c2ccccc12)C(=O)NCC(=O)N[C@@H](Cc1ccccc1)C(=O)N[C@@H](Cc1c[nH]cn1)C(=O)N[C@@H](CC(C)C)C(=O)N1CCC[C@H]1C(=O)O)[C@@H](C)O)[C@@H](C)O", "target": "Chaperonin GroEL (groEL, Escherichia coli, UniProt P0A6F5)", "test": "binding, ITC", "endpoint": "pKd", "value": 5.85}
{"Compound": "CC[C@H](C)[C@H](NC(=O)[C@H](CC(=O)O)NC(=O)[C@H](CC(N)=O)NC(=O)[C@@H](NC(=O)[C@H](Cc1ccccc1)NC(=O)[C@H](CO)NC(=O)CNC(=O)[C@H](CC(=O)O)NC(=O)[C@H](C)NC(=O)[C@@H](N)Cc1c[nH]cn1)[C@@H](C)O)C(=O)N[C@@H](CC(N)=O)C(=O)N[C@@H](CCCCN)C(=O)N[C@H](C(=O)N[C@@H](CC(C)C)C(=O)N[C@@H](CC(=O)O)C(=O)N[C@H](C(=O)N[C@H](C(=O)N[C@@H](C)C(=O)N[C@@H](C)C(=O)N[C@@H](CCC(N)=O)C(=O)N[C@@H](CCC(=O)O)C(=O)N[C@@H](Cc1ccccc1)C(=O)N[C@@H](CC(C)C)C(=O)N[C@@H](CC(=O)O)C(=O)N[C@@H](Cc1c[nH]c2ccccc12)C(=O)N[C@H](C(=O)N[C@H](C(=O)N[C@@H](CC(N)=O)C(=O)N[C@H](C(=O)N[C@@H](CCC(N)=O)C(=O)N[C@H](C(=O)N[C@H](C(=O)N[C@@H](CCC(=O)O)C(=O)O)[C@@H](C)O)C(C)C)[C@@H](C)O)[C@@H](C)CC)C(C)C)[C@@H](C)CC)[C@@H](C)CC)C(C)C", "target": "Glucagon-like peptide 2 receptor (GLP2R, Homo sapiens, UniProt O95838)", "test": "reporter gene, agonist, luciferase", "endpoint": "pEC50", "value": "< 6.00"}
